ChEMBL document CHEMBL2412972, “Design, synthesis and biological evaluation of novel triaryl (Z)-olefins as tamoxifen analogues” (Bioorg Med Chem Lett, 2013)
Activity calls are given as the source filed them. The rule behind the calls is not given here.

Legend:
MCF7 [1] = assay: Antiproliferative activity against human MCF7 cells after 72 hrs by MTT assay; type: functional, cell-based; conditions: MCF7, 72 h
Outline: (§1)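 Cells were seeded in 96-well plates for 24 h, then exposed to a range of concentrations for 72 h in DMEM/F-12 with 5% FBS. DMSO vehicle controls were matched. MTT was added at 0.5 mg/ml for 2 h at 37 °C, solubilized in DMSO, and read at 570 nm. IC50 is the concentration giving 50% cell death relative to DMSO control. Mean ± SD, n = 6.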

MDA-MB-231 [2] = assay: Antiproliferative activity against human MDA-MB-231 cells after 72 hrs by MTT assay; type: functional, cell-based; conditions: MDA-MB-231, 72 h; outline: as §1
MCF7 [3] = assay: Ratio of tamoxifen IC50 to compound IC50 for human MCF7 cells after 72 hrs by MTT assay; type: functional
MCF7 [4] = assay: Induction of apoptosis in human MCF7 cells assessed as caspase 3/7 activation after 72 hrs by luminescence assay; type: functional, cell-based
Outline: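 MCF-7 cells were plated at 1×10^4 per well, incubated for 24 h, then treated for 72 h. Caspase-3/7 activity was measured with a Caspase-Glo luminogenic DEVD substrate, and luminescence was reported as relative light units. Compared with DMSO vehicle; mean ± SD, n = 6.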

MCF7 [5] = assay: Antiproliferative activity against human MCF7 cells at 5 uM after 72 hrs by MTT assay in presence of estradiol; type: functional, cell-based
Outline: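 MCF-7 cells (ATCC) were maintained in DMEM/F-12 with 10% FBS at 37 °C and 5% CO2. They were seeded for 24 h, then treated with 5 µM test agent for 72 h in 5% FBS medium, with and without estradiol. Read-out was MTT absorbance at 570 nm, expressed as percent of control wells. Two experiments, each with six replicates; mean ± SD.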

MDA-MB-231 [6] = assay: Ratio of tamoxifen IC50 to compound IC50 for human MDA-MB-231 cells after 72 hrs by MTT assay; type: functional

| SMILES | IC50 (MCF7 [1]) [µM] | IC50 (MDA-MB-231 [2]) [µM] | Ratio IC50 (MCF7 [3]) | Activity (MCF7 [4]) | Activity (MCF7 [5]) | Ratio IC50 (MDA-MB-231 [6]) |
| --- | --- | --- | --- | --- | --- | --- |
| CC/C(=C(\c1ccccc1)c1ccc(OCCN(C)C)cc1)c1ccccc1 [TAMOXIFEN] | 28 | 64.8 | – | – | – | – |
| C/C(=C(\c1ccccc1)c1ccc(OCCN2CCCCC2)cc1)c1ccc(F)cc1 | 16.6 | 43 | – | – | – | – |
| C/C(=C(\c1ccccc1)c1ccc(OCCN2CCN(C)CC2)cc1)c1ccccc1 | 6.75 | 10.5 | 2 | Active | Active | 2 |
| C/C(=C(\c1ccccc1)c1ccc(OCCN2CCNCC2)cc1)c1ccc(F)cc1 | 5.58 | 13 | 2 | Active | Active | 2 |
| C/C(=C(\c1ccccc1)c1ccc(OCCN2CCCCC2)cc1)c1ccccc1 | 55.5 | 73.5 | – | – | – | – |
| C/C(=C(\c1ccccc1)c1ccc(OCCN2CCN(C)CC2)cc1)c1ccc(F)cc1 | 86.3 | > 100 | – | – | – | – |
| C/C(=C(\c1ccccc1)c1ccc(OCCN2CCNCC2)cc1)c1ccccc1 | > 100 | > 100 | – | – | – | – |
